Here are results for 1 molecule from ChEMBL document CHEMBL5055621, “Synthesis and Characterization of the Novel Rodent-Active and CNS-Penetrant P2X7 Receptor Antagonist Lu AF27139” (J Med Chem, 2021).

A short description of data set [1]: Efflux ratio of permeability across basolateral to apical side over apical to basolateral side in MDCK2-MDR1 cells. As to conditions: dog, MDCK-MDR1; call rule not given here. The data set is classed as ADME, cell-based, Canis lupus familiaris. The method, boiled down:
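MDR1-MDCK monolayers; permeability measured in both A-to-B and B-to-A directions, in triplicate. Efflux ratio taken as B:A over A:B permeation.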

Data set [2] concerns the target Cytochrome P450 3A4 (Homo sapiens, UniProt P08684). Nature of the data set: Inhibition of CYP3A4 (unknown origin) upto 25 uM. The data set is classed as ADME.
Data set [3] in a line: Inhibition of BzATP-induced IL-1beta in rat primary microglia cells primed with LPS measured after repeated BzATP treatment by microplate reader. Type of data set: functional, tissue-based. The method, boiled down:
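Cortical microglia from rat (P3 pups) or mouse were plated 1 day before assay and primed with 3 EU/mL LPS for 3.5 h. Compound was added for 30 min, then BzATP (1 mM) for 30 min at 37 °C. IL-1β was measured by MesoScale assay, normalised to BCA protein, and given as mean ± SD.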

Data set [4] in a line: Thermodynamic solubility of the compound by shake flask HPLC method. The data set is classed as physicochemical. As to conditions: read-out: Therm_solubility. The method, boiled down:
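Thermodynamic solubility was measured by shake flask with HPLC quantification.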

A short description of data set [5]: Tmax in female mouse at 100 mg/kg, po administered as single dose. The conditions noted are these: in vivo.
Data set [6] has as its target T1, Potassium voltage-gated channel subfamily KQT member 1 (Homo sapiens, UniProt P51787).
T1 sequence (P51787 whole entry): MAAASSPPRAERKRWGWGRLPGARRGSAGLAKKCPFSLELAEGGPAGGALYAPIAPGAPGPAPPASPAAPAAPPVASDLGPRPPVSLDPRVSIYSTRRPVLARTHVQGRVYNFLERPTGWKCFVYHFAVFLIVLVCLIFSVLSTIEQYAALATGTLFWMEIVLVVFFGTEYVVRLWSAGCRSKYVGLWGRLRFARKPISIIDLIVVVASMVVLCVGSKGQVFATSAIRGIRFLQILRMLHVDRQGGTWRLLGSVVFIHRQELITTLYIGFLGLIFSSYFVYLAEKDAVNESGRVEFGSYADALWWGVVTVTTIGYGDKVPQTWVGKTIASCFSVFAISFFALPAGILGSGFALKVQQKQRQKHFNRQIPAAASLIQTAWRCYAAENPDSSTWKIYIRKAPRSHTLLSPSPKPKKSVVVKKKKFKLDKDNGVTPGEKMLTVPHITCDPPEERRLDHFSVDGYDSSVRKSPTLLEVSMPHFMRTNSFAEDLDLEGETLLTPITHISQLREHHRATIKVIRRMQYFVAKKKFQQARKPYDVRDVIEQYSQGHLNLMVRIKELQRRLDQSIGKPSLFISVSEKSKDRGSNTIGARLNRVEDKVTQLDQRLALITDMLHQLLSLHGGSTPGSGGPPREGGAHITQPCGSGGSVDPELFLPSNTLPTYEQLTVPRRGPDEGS
Nature of the data set: Inhibition of human KCNQ1 at 10 uM. The method, boiled down: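 Human Nav1.5, Cav1.2 and KCNQ1/minK channels were tested at 10 μM.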

Molecules are shown by their SMILES. Converted amounts (≈) assume the structure as drawn.

Chain of Cytochrome P450 3A4 (P08684 whole entry): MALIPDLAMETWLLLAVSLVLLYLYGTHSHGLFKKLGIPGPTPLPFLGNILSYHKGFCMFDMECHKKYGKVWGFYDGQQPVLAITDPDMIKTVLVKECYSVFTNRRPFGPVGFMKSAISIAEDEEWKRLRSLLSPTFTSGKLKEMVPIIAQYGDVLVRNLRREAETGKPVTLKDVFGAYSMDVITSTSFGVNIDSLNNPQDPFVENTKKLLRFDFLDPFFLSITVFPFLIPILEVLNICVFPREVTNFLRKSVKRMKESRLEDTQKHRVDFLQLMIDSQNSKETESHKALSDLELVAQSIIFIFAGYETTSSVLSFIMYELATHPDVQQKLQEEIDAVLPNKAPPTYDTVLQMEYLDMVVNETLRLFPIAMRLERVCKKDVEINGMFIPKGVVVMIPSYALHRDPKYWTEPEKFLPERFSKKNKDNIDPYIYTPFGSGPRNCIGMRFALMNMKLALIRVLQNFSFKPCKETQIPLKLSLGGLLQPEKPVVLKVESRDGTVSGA

By efflux ratio is commonly meant the permeability from basolateral to apical divided by that in the opposite direction, in the common usage. Broadly, the IC50 is the concentration needed to halve the response being measured. A higher IC50 goes with a need for much substance. One may read the Tmax as the time from dosing to the highest level. Consider `O=C(NC[C@H](c1ccc(Cl)cc1)N1CCOCC1)c1sc(-c2ncccn2)nc1C(F)(F)F`, for which the efflux ratio in data set [1] turned out to be 0.81. The “inhibition (INH)” value in data set [2] and in data set [6] was “Not Active” in each case. The IC50 in data set [3] came to 38 nM. The solubility thermodynamic in data set [4] is 16 µg/mL (≈ 32.1 µM). Besides, the Tmax in data set [5] was 1 h.
